Each block holds one compound with its values, some of them ahead of it.
Legend:
[1] = Tmax in human at 400 mg, po bid from day 11 to day 20 pretreated with placebo from day 1 to day 3 followed by washout from day 4 to day 10 followed by 400 mg, po of drug coadministered with placebo from day 21 to day 30; type: ADME, organism-based; conditions: in vivo
Outline: (§1)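 Blood (7 ml) drawn on days 20 and 30 at 0.5–12 h postdose, centrifuged at 1,700 x g about 10 min at about 4°C, plasma stored at about –20°C. Validated LC/MS/MS assay; noncompartmental analysis, with Cmax and Tmax read directly from concentration-time data.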

[2] = AUC (0 to 12 hrs) in human at 100 mg, po bid from day 11 to day 20 pretreated with voriconazole 400 mg, po bid on day 1 and 200 mg, po bid on day 2 and 3 followed by washout from day 4 to day 10 followed by 100 mg, po of drug coadministered with voriconazole 200 mg, po from day 21 to day 30; type: ADME, organism-based; parameters: dose 100 mg, time < 12 hr, route oral; conditions: plasma; outline: as §1
[3] = AUC (0 to 12 hrs) in human at 400 mg, po bid from day 11 to day 20 pretreated with placebo from day 1 to day 3 followed by washout from day 4 to day 10 followed by 400 mg, po of drug coadministered with placebo from day 21 to day 30; type: ADME, organism-based; parameters: dose 400 mg, time < 12 hr, route oral; conditions: plasma; outline: as §1
[4] = Tmax in human at 100 mg, po bid from day 11 to day 20 pretreated with voriconazole 400 mg, po bid on day 1 and 200 mg, po bid on day 2 and 3 followed by washout from day 4 to day 10; type: ADME, organism-based; conditions: in vivo; outline: as §1
[5] = Tmax in human at 100 mg, po bid from day 11 to day 20 pretreated with voriconazole 400 mg, po bid on day 1 and 200 mg, po bid on day 2 and 3 followed by washout from day 4 to day 10 followed by 100 mg, po of drug coadministered with voriconazole 200 mg, po from day 21 to day 30; type: ADME, organism-based; conditions: in vivo
[6] = Tmax in human at 400 mg, po bid from day 11 to day 20 pretreated with placebo from day 1 to day 3 followed by washout from day 4 to day 10; type: ADME, organism-based; conditions: in vivo; outline: as §1
[7] = Cmax in human at 400 mg, po bid from day 11 to day 20 pretreated with voriconazole 400 mg, po bid on day 1 and 200 mg, po bid on day 2 and 3 followed by washout from day 4 to day 10 followed by 400 mg, po of drug coadministered with voriconazole 200 mg, po from day 21 to day 30; type: ADME, organism-based; parameters: dose 400 mg, route oral; conditions: in vivo; outline: as §1
[8] = Cmax in human at 400 mg, po bid from day 11 to day 20 pretreated with placebo from day 1 to day 3 followed by washout from day 4 to day 10; type: ADME, organism-based; parameters: dose 400 mg, route oral; conditions: in vivo; outline: as §1
[9] = AUC (0 to 12 hrs) in human at 400 mg, po bid from day 11 to day 20 pretreated with placebo from day 1 to day 3 followed by washout from day 4 to day 10; type: ADME, organism-based; parameters: dose 400 mg, time < 12 hr, route oral; conditions: plasma; outline: as §1
[10] = AUC (0 to 12 hrs) in human at 100 mg, po bid from day 11 to day 20 pretreated with voriconazole 400 mg, po bid on day 1 and 200 mg, po bid on day 2 and 3 followed by washout from day 4 to day 10; type: ADME, organism-based; parameters: dose 100 mg, time < 12 hr, route oral; conditions: plasma; outline: as §1
[11] = AUC (0 to 12 hrs) in human at 400 mg, po bid from day 11 to day 20 pretreated with voriconazole 400 mg, po bid on day 1 and 200 mg, po bid on day 2 and 3 followed by washout from day 4 to day 10 followed by 400 mg, po of drug coadministered with voriconazole 200 mg, po from day 21 to day 30; type: ADME, organism-based; parameters: time < 12 hr, dose 400 mg, route oral; conditions: plasma; outline: as §1
[12] = Tmax in human at 400 mg, po bid from day 11 to day 20 pretreated with voriconazole 400 mg, po bid on day 1 and 200 mg, po bid on day 2 and 3 followed by washout from day 4 to day 10 followed by 400 mg, po of drug coadministered with voriconazole 200 mg, po from day 21 to day 30; type: ADME, organism-based; conditions: in vivo; outline: as §1
[13] = Tmax in human at 400 mg, po bid from day 11 to day 20 pretreated with voriconazole 400 mg, po bid on day 1 and 200 mg, po bid on day 2 and 3 followed by washout from day 4 to day 10; type: ADME, organism-based; conditions: in vivo; outline: as §1
[14] = AUC (0 to 12 hrs) in human at 400 mg, po bid from day 11 to day 20 pretreated with voriconazole 400 mg, po bid on day 1 and 200 mg, po bid on day 2 and 3 followed by washout from day 4 to day 10; type: ADME, organism-based; parameters: dose 400 mg, time < 12 hr, route oral; conditions: plasma; outline: as §1
[15] = Cmax in human at 100 mg, po bid from day 11 to day 20 pretreated with voriconazole 400 mg, po bid on day 1 and 200 mg, po bid on day 2 and 3 followed by washout from day 4 to day 10 followed by 100 mg, po of drug coadministered with voriconazole 200 mg, po from day 21 to day 30; type: ADME, organism-based; parameters: dose 100 mg, route oral; conditions: in vivo; outline: as §1
[16] = Cmax in human at 400 mg, po bid from day 11 to day 20 pretreated with voriconazole 400 mg, po bid on day 1 and 200 mg, po bid on day 2 and 3 followed by washout from day 4 to day 10; type: ADME, organism-based; parameters: dose 400 mg, route oral; conditions: in vivo; outline: as §1
[17] = Cmax in human at 400 mg, po bid from day 11 to day 20 pretreated with placebo from day 1 to day 3 followed by washout from day 4 to day 10 followed by 400 mg, po of drug coadministered with placebo from day 21 to day 30; type: ADME, organism-based; parameters: dose 400 mg, route oral; conditions: in vivo; outline: as §1
[18] = Cmax in human at 100 mg, po bid from day 11 to day 20 pretreated with voriconazole 400 mg, po bid on day 1 and 200 mg, po bid on day 2 and 3 followed by washout from day 4 to day 10; type: ADME, organism-based; parameters: dose 100 mg, route oral; conditions: in vivo; outline: as §1
[19] = Tmax in human at 400 mg, po bid on day 1 and 200 mg, po bid on day 2 and 3 followed by 7 days of washout period then treated with ritonavir 100 mg, po for 10 days followed by 200 mg, po of drug coadministered with 100 mg, po ritonavir till day 30; type: ADME, organism-based; conditions: in vivo
Outline: (§2)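 Healthy male volunteers. […] Plasma was sampled on days 3 and 30 at 0.5–12 h postdose. Samples were solid-phase extracted and assayed by LC/MS/MS (range 10 to 2,500 ng/ml). Cmax and Tmax were read directly from the data; AUC0-12 was noncompartmental.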

[20] = Tmax in human at 400 mg, po bid on day 1 and 200 mg, po bid on day 2 and 3 measured after 3 days; type: ADME, organism-based; conditions: in vivo; outline: as §2
Homo sapiens [21] = test: Toxicity in human assessed as mortality at 400 mg, po bid on day 1 and 200 mg, po bid on day 2 and 3 measured after 3 days; type: organism-based; conditions: in vivo, 72 h
Outline: (§3)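 Healthy male subjects were followed for adverse events throughout dosing. Vital signs and 12-lead ECGs were recorded predose and 1, 3 and 8 h after the morning voriconazole dose on days 1, 3, 11, 15, 20, 21, 25 and 30. The baseline was the mean of triplicate day-1 predose ECGs. Safety data were summarized descriptively.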

[22] = Cmax in human at 400 mg, po bid on day 1 and 200 mg, po bid on day 2 and 3 followed by 7 days of washout period then treated with ritonavir 400 mg, po for 10 days followed by 200 mg, po of drug coadministered with 400 mg, po ritonavir till day 30; type: ADME, organism-based; parameters: dose 400 mg, route oral; conditions: in vivo; outline: as §2
[23] = Cmax in human at 400 mg, po bid on day 1 and 200 mg, po bid on day 2 and 3 measured after 3 days; type: ADME, organism-based; parameters: dose 400 mg, route oral; conditions: in vivo; outline: as §2
[24] = Cmax in human at 400 mg, po bid on day 1 and 200 mg, po bid on day 2 and 3 followed by 7 days of washout period then treated with ritonavir 100 mg, po for 10 days followed by 200 mg, po of drug coadministered with 100 mg, po ritonavir till day 30; type: ADME, organism-based; parameters: dose 400 mg, route oral; conditions: in vivo; outline: as §2
[25] = AUC (0 to 12 hrs) in human at 400 mg, po bid on day 1 and 200 mg, po bid on day 2 and 3 measured after 3 days; type: ADME, organism-based; parameters: dose 400 mg, time < 12 hr, route oral; conditions: plasma; outline: as §2
[26] = Tmax in human at 400 mg, po bid on day 1 and 200 mg, po bid on day 2 and 3 followed by 7 days of washout period then treated with ritonavir 400 mg, po for 10 days followed by 200 mg, po of drug coadministered with 400 mg, po ritonavir till day 30; type: ADME, organism-based; conditions: in vivo; outline: as §2
Homo sapiens [27] = test: Toxicity in human assessed as serious adverse events at 400 mg, po bid on day 1 and 200 mg, po bid on day 2 and 3 followed by 7 days of washout period then treated with ritonavir 400 mg, po for 10 days followed by 200 mg, po of drug coadministered with ritonavir 400 mg, po till day 30; type: organism-based; conditions: in vivo; outline: as §3
[28] = AUC (0 to 12 hrs) in human at 400 mg, po bid on day 1 and 200 mg, po bid on day 2 and 3 followed by 7 days of washout period then treated with ritonavir 400 mg, po for 10 days followed by 200 mg, po of drug coadministered with 400 mg, po ritonavir till day 30; type: ADME, organism-based; parameters: time < 12 hr, dose 400 mg, route oral; conditions: plasma; outline: as §2
Homo sapiens [29] = test: Toxicity in human assessed as serious adverse events at 400 mg, po bid on day 1 and 200 mg, po bid on day 2 and 3 followed by 7 days of washout period then treated with ritonavir 100 mg, po for 10 days followed by 200 mg, po of drug coadministered with ritonavir 100 mg, po till day 30; type: organism-based; conditions: in vivo; outline: as §3
Homo sapiens [30] = test: Toxicity in human assessed as mortality at 400 mg, po bid on day 1 and 200 mg, po bid on day 2 and 3 followed by 7 days of washout period then treated with ritonavir 400 mg, po for 10 days followed by 200 mg, po of drug coadministered with ritonavir 400 mg, po till day 30; type: organism-based; conditions: in vivo; outline: as §3
Homo sapiens [31] = test: Decrease in Cmax of ritonavir in human at 400 mg, po bid on day 1 and 200 mg, po bid on day 2 and 3 followed by 7 days of washout period then treated with ritonavir 100 mg, po for 10 days followed by 200 mg, po of drug coadministered with ritonavir 100 mg, po till day 30; type: ADME, organism-based; conditions: in vivo
Homo sapiens [32] = test: Toxicity in human assessed as serious adverse events at 400 mg, po bid on day 1 and 200 mg, po bid on day 2 and 3 measured after 3 days; type: organism-based; conditions: in vivo, 72 h; outline: as §3
Homo sapiens [33] = test: Toxicity in human assessed as mortality at 400 mg, po bid on day 1 and 200 mg, po bid on day 2 and 3 followed by 7 days of washout period then treated with ritonavir 100 mg, po for 10 days followed by 200 mg, po of drug coadministered with ritonavir 100 mg, po till day 30; type: organism-based; conditions: in vivo; outline: as §3
[34] = AUC (0 to 12 hrs) in human at 400 mg, po bid on day 1 and 200 mg, po bid on day 2 and 3 followed by 7 days of washout period then treated with ritonavir 100 mg, po for 10 days followed by 200 mg, po of drug coadministered with 100 mg, po ritonavir till day 30; type: ADME, organism-based; parameters: time < 12 hr, dose 400 mg, route oral; conditions: plasma; outline: as §2

Tmax [1]: 1 h
AUC at 12 h [2]: 6430 ng·h/mL
AUC at 12 h [3]: 58400 ng·h/mL
Tmax [4]: 1 h
Tmax [5]: 3 h
Tmax [6]: 1 h
Cmax [7]: 10400 ng/mL
Cmax [8]: 10500 ng/mL
AUC at 12 h [9]: 65300 ng·h/mL
AUC at 12 h [10]: 7810 ng·h/mL
AUC at 12 h [11]: 65900 ng·h/mL
Tmax [12]: 1 h
Tmax [13]: 1.5 h
AUC at 12 h [14]: 68000 ng·h/mL
Cmax [15]: 992 ng/mL
Cmax [16]: 10700 ng/mL
Cmax [17]: 10200 ng/mL
Cmax [18]: 1410 ng/mL
SMILES: CC(C)c1nc(CN(C)C(=O)N[C@H](C(=O)N[C@@H](Cc2ccccc2)C[C@H](O)[C@H](Cc2ccccc2)NC(=O)OCc2cncs2)C(C)C)cs1 [RITONAVIR]

SMILES: C[C@@H](c1ncncc1F)[C@](O)(Cn1cncn1)c1ccc(F)cc1F [VORICONAZOLE]
Tmax [19]: 1.5 h
Tmax [20]: 1.5 h
Activity (Homo sapiens [21]): Non-toxic
Cmax [22]: 1220 ng/mL
Cmax [23]: 3360 ng/mL
Cmax [24]: 2810 ng/mL
AUC at 12 h [25]: 26500 ng·h/mL
Tmax [26]: 1 h
Activity (Homo sapiens [27]): Non-toxic
AUC at 12 h [28]: 4250 ng·h/mL
Activity (Homo sapiens [29]): Non-toxic
Activity (Homo sapiens [30]): Non-toxic
Activity (Homo sapiens [31]): Non-toxic
Activity (Homo sapiens [32]): Non-toxic
Activity (Homo sapiens [33]): Non-toxic
AUC at 12 h [34]: 19500 ng·h/mL
